Laboratory results taken from ChEMBL document CHEMBL1129511 (J Med Chem, 1996).

How the values were obtained:
[1] = Half life period was reported; format: ADME
Bacteria [2] = assay: Catalytic rate constant for bacterial Carboxypeptidase
Summary of the method: (§1)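 CPG2 kinetics adapted from the methotrexate CPG2 method. Prodrug and drug spectra were scanned from 200 to 350 nm, and the wavelength of maximal absorbance difference from glutamate release was chosen. Initial rates of prodrug conversion were measured at 1-100 µM prodrug with 0.05-1 Unit CPG2 to give Km and Vmax. kcat was Vmax divided by the amount of CPG2.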

LoVo = assay: Inhibitory concentration was evaluated against colorectal tumar cell line LoVo; format: functional, cell-based; details: Homo sapiens
Summary of the method: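 Cells were exposed to compound in microtitre plates for 1 h, washed, then grown a further 3 days at 37 °C. They were fixed with TCA, and adherent cellular protein was measured by SRB staining. IC50 is the concentration giving 50% growth inhibition.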

Bacteria [3] = assay: Michaelis-Menten constant for bacterial Carboxypeptidase; summary of the method: as §1

O=C(O)CC[C@H](NC(=O)Nc1ccc(N(CCCl)CCCl)cc1)C(=O)O
half-life [1]: 16.9 min
k cat (Bacteria [2]): 7.5 s⁻¹
IC50 (LoVo): 200 µM
Km (Bacteria [3]): 3 µM

CS(=O)(=O)OCCN(CCCl)c1ccc(C(=O)N[C@@H](CCC(=O)O)C(=O)O)cc1
half-life [1]: 46 min
k cat (Bacteria [2]): 583 s⁻¹
IC50 (LoVo): > 500 µM
Km (Bacteria [3]): 3.4 µM

O=C(O)CC[C@H](NC(=O)Oc1ccc(N(CCCl)CCCl)cc1)C(=O)O
half-life [1]: 31 min
k cat (Bacteria [2]): 49 s⁻¹
IC50 (LoVo): 200 µM
Km (Bacteria [3]): 1 µM

O=C(O)CC[C@H](NC(=O)Cc1ccc(N(CCCl)CCCl)cc1)C(=O)O
half-life [1]: 33 min
k cat (Bacteria [2]): 15 s⁻¹
IC50 (LoVo): > 500 µM
Km (Bacteria [3]): 16 µM

O=C(O)CC[C@H](NC(=O)Sc1ccc(N(CCCl)CCCl)cc1)C(=O)O
half-life [1]: 32.2 min
k cat (Bacteria [2]): 4 s⁻¹
IC50 (LoVo): 100 µM
Km (Bacteria [3]): 50 µM

O=C(O)CC[C@H](NC(=O)c1ccc(N(CCCl)CCCl)cc1)C(=O)O
half-life [1]: 660 min
k cat (Bacteria [2]): 700 s⁻¹
IC50 (LoVo): > 500 µM
Km (Bacteria [3]): 3.4 µM

CS(=O)(=O)OCCN(CCCl)c1ccc(C(=O)O)cc1
IC50 (LoVo): 80 µM
